ChEMBL document CHEMBL4513216, “Probing the Open Global Health Chemical Diversity Library for Multistage-Active Starting Points for Next-Generation Antimalarials” (ACS Infect Dis, 2020)

Assay: Toxicity liver stage against HepG2, at 10uM
Type: cell-based
Set-up: test concentration 10 uM, cell line HepG2-A16-CD81EGFP
Details: human, HepG2-A16-CD81EGFP cells; read-out: INHIBITION
Procedure, shortened: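 Uninfected HepG2-A16-CD81EGFP cells, 3 × 10^3 per well, 1536-well, plated on prespotted compound at 10 μM final, parasite-free screening media added to match infected plates; puromycin 10 μM positive, DMSO 0.5% negative; run in parallel with 48 h PbLuc assay at 37 °C, 5% CO2; viability by CellTiter-Glo luminescence, normalized to controls.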

| Structure (SMILES) | cytotoxicity at 10 µM [%] |
| --- | --- |
| Cn1ncc2c1C(COCC1CC1)CN(c1ncc(F)cn1)C2 (stereo unspecified) | 12.1 |
| CCc1nc(CN2CCCN(c3ncnc4ccccc34)CC2)no1 | 43.6 |
| Cc1noc(C)c1CNCC1Cn2nncc2CO1 (stereo unspecified) | -101 |
| Cc1cc(NC(N)=O)ccc1C(=O)N(C)C | 12.2 |
| CC1CN(C)CCN1C(=O)c1cnc2c(cnn2C2CCCC2)c1 (stereo unspecified) | -12.8 |
| CCCC(=O)N1CCCC(c2cc3cccnc3c(O)n2)C1 (stereo unspecified) | 7.53 |
| CCC(C)c1noc(C2CCN(C(=O)c3ccccn3)CC2)n1 (stereo unspecified) | 4.59 |
| CC(C)Oc1ncccc1CNC(=O)C1CCCN(C(=O)C2CC2)C1 (stereo unspecified) | -8.57 |
| CN(C)C(=O)CN1C(=O)CCC12CCN(Cc1cccn1C)CC2 | 6.45 |
| Cc1ccc2c(c1)C1(CCNCC1)CC2NC1CC1 (stereo unspecified) | -117 |
| CCN(CC)C1CCN(C(=O)NCc2cccc(-n3ccnc3)c2)C1 (stereo unspecified) | -4.45 |
| COc1c(CNC2CCN(C(=O)C(C)C)CC2)c(C(C)C)nn1C | 1.25 |
| CNC(=O)[C@@H]1C[C@H]2CN(C(=O)c3ccco3)C[C@H]2N1C(C)C | -1.84 |
| Nc1cccnc1N1CCC(C(F)(F)F)CC1 | 8.19 |
| O=S(=O)(NC1CCCCC12OCCO2)c1cc(F)cc(F)c1 (stereo unspecified) | -3.55 |
| Cc1nn(C)cc1-c1cncn1CCN(C)C1CCCC1 | -4.64 |
| CC(C)(CNC(=O)Nc1cccc(-c2nccs2)c1)C(N)=O | -10 |
| C[C@@H]1CN(C(=O)C2(Cn3cccn3)CC2)CC[C@@]1(O)C1CC1 | -2.6 |
| Cc1ccc(O[C@@H]2C[C@H]3CN(c4ncc(F)cn4)CCN3C2)cc1 | 35.3 |
| N#CCCN(c1ccccc1)S(=O)(=O)CC1CCCCO1 (stereo unspecified) | -4.69 |
| Cn1cc(N2CCN(c3ccc(C#N)c(Cl)c3)CC2=O)cn1 | -3.81 |
| Cc1noc(C)c1CN(Cc1cccs1)C1CCS(=O)(=O)C1 (stereo unspecified) | -0.375 |
| CCCN1CCC2(C1)c1ccccc1S(=O)(=O)N2Cc1ccccc1 (stereo unspecified) | 16.7 |

| Structure (SMILES) | cytotoxicity at 10 µM [%] |
| --- | --- |
| CN(C)C(=O)c1cccnc1SCc1ccccc1C#N | 2.02 |
| COCCOc1ccc(C(=O)N2CCCC(n3cncn3)C2)cn1 (stereo unspecified) | -11.7 |
| Cc1cnc(C(=O)NCC2CCOc3ccccc3C2)cn1 (stereo unspecified) | 5.06 |
| CCn1cnnc1CCNC(=O)c1ccc(F)c(Br)c1 | 5.36 |
| CN1CC2(CCN(c3nc(N)nc4c3CCNC4)CC2)OC1=O | -5.66 |
| CCC(C)(NCC(N)=O)c1nccs1 (stereo unspecified) | 7.3 |
| COc1ccc(C(=O)N2Cc3c(Cn4ccnc4)nn(C)c3C2)cc1 | 4.89 |
| CCOCC1CN(C(=O)CC2=CCCCC2)Cc2nnn(C)c21 (stereo unspecified) | -110 |
| CCc1noc(CN(CC(=O)N2CCCCC2)c2ccc(C)cc2)n1 | -3.24 |
| CC(C)c1cc(C(=O)N2CCN(c3ccncc3)CC2)n(C)n1 | -3.5 |
| Cc1nn(C)c(N(C)C)c1CNCc1ccccc1Cn1cncn1 | 3.85 |
| COc1cccc(CCC(=O)N2CCN(Cc3noc(C)n3)CC2)c1 | 3.09 |
| CC(C)(C)c1ccc(-c2n[nH]c3c2CN(CC2CCOC2)CC3)cc1 (stereo unspecified) | -40.1 |
| Nc1nc2c(c3c1C(=O)NC3=O)CCCC2 | 10.2 |
| Cc1cnc(CN2CCCC(c3cc(C)[nH]n3)C2)cn1 (stereo unspecified) | 0.802 |
| Cc1cc(NC(=O)CN2CCN(C3CCCC3)C(=O)C2)nn1C | 0.825 |
| COCC1c2nnn(CC3CC3)c2CCN1C(=O)C1CCOCC1 (stereo unspecified) | -136 |
| Cn1cnnc1S(=O)(=O)C1CCN(S(=O)(=O)c2c(Cl)cccc2Cl)CC1 | -14.2 |
| O=C(Cc1cccs1)N1C[C@@H]2OCCN(CC3CCCO3)[C@@H]2C1 (stereo partly specified) | -11 |
| CC1c2ncc(CNC(=O)C3CC3)n2CCN1Cc1ccncc1 (stereo unspecified) | -5.72 |
| Cc1oc2c(c1C(=O)N1CC[C@H](O)[C@]3(CCCO3)C1)CCCC2 | 2.75 |
| CCCOc1cc(C)ccc1NC(=O)NCCNC(C)=O | -6.58 |
| OC1(CN2CCCCC2)CCN(c2cc(C(F)(F)F)ccn2)C1 (stereo unspecified) | -2.22 |

| Structure (SMILES) | cytotoxicity at 10 µM [%] |
| --- | --- |
| OCc1cc2ccccc2nc1NCC1CC1 | -46.2 |
| CCn1cc(CN2CCCN(C(=O)c3ccoc3C)CC2)cn1 | -6.67 |
| CCOc1ccccc1Nc1nc2c(C)nn(C)c2c(=O)n1C | -7.53 |
| COc1ncc(C2(O)CCN(Cc3ccc(F)c(F)c3)CC2)c(OC)n1 | -0.279 |
| c1nc(N2CCCC(Cn3cncn3)C2)c2sccc2n1 (stereo unspecified) | 6.74 |
| Cc1cnn(CC2CN(Cc3cccc(C(=O)N(C)C)c3)CCO2)c1 (stereo unspecified) | -1.73 |
| Cc1c(C(=O)N2CCN(C)[C@@H]3CS(=O)(=O)C[C@@H]32)[nH]c2ccc(F)cc12 | -9.2 |
| CN1CCC(CNC(=O)NCc2ccc(F)cc2)CC1 | -10.1 |
| Cn1cccc1C(=O)N1CCC(O)(CN2CCc3ccccc3C2)C1 (stereo unspecified) | 3.77 |
| CNc1cc(C)nc(C2COCCN2Cc2csc(C)n2)n1 (stereo unspecified) | 1.45 |
| CCOC(=O)C1=NOC(Cc2cc(OC)c3c(c2)OCO3)C1 (stereo unspecified) | 9.98 |
| CC(=O)N1CCC2(CCCN(C(=O)c3ccccc3)C2)C1 (stereo unspecified) | 9.52 |
| O=C(NCCCC(=O)N1CCN(CC2CC2)c2ccccc21)C1CC1 | -9.59 |
| Fc1cccc(F)c1Cn1c(C2CCCNC2)cc2cccnc21 (stereo unspecified) | 2 |
| CCn1nc(C)c2nc(C(C)C)nc(N3CCN(C)CC3)c21 | -2.45 |
| Cc1ccc(NC(=O)Nc2c(O)c3ccccc3oc2=O)cc1 | 3.21 |
| CN(Cc1ccco1)C[C@H]1OC[C@@H]2CCN(Cc3ccsc3)C[C@@H]21 | -3.2 |
| CN(Cc1cccnc1)Cc1cn2c(n1)CN(C1CCOCC1)CC2 | 8.94 |
| COc1ccc2c(ccn2CCC(=O)Nc2n[nH]c(C(C)C)n2)c1 | 3.3 |
| CN(C)CC1(O)CCN(S(=O)(=O)c2ccc(F)c(F)c2)C1 (stereo unspecified) | -0.954 |
| Cn1ccnc1CN1C[C@@H]2[C@@H](C1)OCC(=O)N2CC1CCCC1 | -4.48 |
| Cn1cc(C2CCCN2Cc2csc(-c3ccsc3)n2)cn1 (stereo unspecified) | -8.21 |
| OC1(CN2CCCC2)COCCN(c2ncnc3[nH]cnc23)C1 (stereo unspecified) | 0.458 |

| Structure (SMILES) | cytotoxicity at 10 µM [%] |
| --- | --- |
| O=C([C@H]1C[C@H]2OCC[C@H]2N(Cc2ccccn2)C1)N1CCCCO1 | -73.3 |
| CCCC(C)CS(=O)(=O)NCCc1csc(N2CCCC2)n1 (stereo unspecified) | 7.47 |
| O[C@@H]1C[C@H]2CN(Cc3ccccc3Cl)[C@H](Cc3ccccc3)CN2C1 | -2.51 |
| CN(C)S(=O)(=O)N1CCC(c2cccc(Cc3ccccc3Cl)n2)CC1 | 55.9 |
| O=c1cc(CN(Cc2ccco2)C2CC2)nc2ccc(Br)cn12 | 9.48 |
| COCCN1CCC(CNC(=O)CCc2cc(F)ccc2F)C1 (stereo unspecified) | -4.05 |
| Cc1nc(C2CCCN2CCCn2c(=O)oc3ccccc32)no1 (stereo unspecified) | 6.91 |
| Cc1nc(NCc2noc(C3CCCO3)n2)c2ccsc2n1 (stereo unspecified) | 49.9 |
| NC(=O)c1cncc(Oc2cccc(CN3CCCC3)c2Cl)n1 | -3.47 |
| COc1ncccc1CNC(=O)NC1CCCOc2ccccc21 (stereo unspecified) | -6.14 |
| O=C(c1ccccn1)N1CCC(Oc2ncccc2Cl)CC1 | 3.07 |
| O=C(c1cc[nH]n1)N1CCCC1c1cc(Nc2ccccn2)n[nH]1 (stereo unspecified) | -13.8 |
| O=c1cc(CSc2nnc[nH]2)nc2sc3c(n12)CCCC3 | -6.04 |
| COCCS(=O)(=O)NC(C)c1ccc(-n2nc(C)cc2C)cc1 (stereo unspecified) | 1.91 |
| Cc1ccc(C(=O)Nc2ccccc2N2CCCC2)n1C | 5.55 |
| COc1cccc2[nH]cc(CCNC(=O)N3CCC[C@H]3CO)c12 | -12.6 |
| CC(C)CNC(=O)CNC(=O)NCC(O)c1ccc2ccccc2c1 (stereo unspecified) | -2.52 |
| CC(=O)c1ccc(OCC(=O)NS(=O)(=O)c2cccnc2)cc1 | -18 |
| O=c1[nH]c(C2CCOC2)nc2cc(F)c(F)cc12 (stereo unspecified) | 9.66 |
| CC(C)(C)c1ncc(C(=O)NCCS(N)(=O)=O)s1 | -9.58 |
| Cc1cc(NCCO)nc2[nH]nc(N)c12 | -51.7 |
| O=C(NCc1ccc2c(c1)CCCO2)c1cn2c(n1)CNCC2 | -15.7 |
| Cc1cc(C(=O)N2CCN(c3nc4c(C(C)C)cccc4s3)CC2)on1 | 6.64 |

| Structure (SMILES) | cytotoxicity at 10 µM [%] |
| --- | --- |
| CCOCC1CN(C(=O)c2cc(C)oc2C)Cc2c1cnn2C (stereo unspecified) | 9.64 |
| CCc1cnc(CN(C(C)=O)C2CCN(CCN3CCCCC3)C2)o1 (stereo unspecified) | -3.63 |
| Cc1nccnc1CN1CCC2(CCCN(C3CCOCC3)C2=O)C1 (stereo unspecified) | -5.44 |
| CCN1CCN(CC(O)c2ccc(OC(F)(F)F)cc2)CC1 (stereo unspecified) | -4.47 |
| Cc1nccn1C1CCCN(C(=O)C2=NN(C)C(=O)CC2)C1 (stereo unspecified) | -7.49 |
| CCn1nc(C)c2nc(C(C)C)nc(NCCCn3cccn3)c21 | 8.71 |
| CCc1ncc(CN2CCC(Oc3ccccc3OC)CC2)cn1 | -8.17 |
| Cc1ccc(S(=O)(=O)NC(=O)CCC(F)(F)F)cc1N(C)C | -3.79 |
| CNC(=O)C(C)(C)N1CCC[C@H]1C(=O)NCCN1CCCC1 | -2.3 |
| COc1ccc(C2=CCN(C(=O)C3CCCN(C(N)=O)C3)CC2)cc1 (stereo unspecified) | -10.1 |
| CC(CN1CCCC1=O)NC(=O)c1ccc(-c2ccco2)[nH]c1=O (stereo unspecified) | -5.04 |
| COc1ncccc1CNC(=O)NCc1ccco1 | -12.8 |
| O=C(NCc1nnnn1-c1ccccc1)c1ccc(C2CCCO2)s1 (stereo unspecified) | 0.363 |
| O=C(NCCc1ccncc1)[C@@H]1CC[C@@H]2[C@@H](CCN2Cc2ccco2)O1 | 1.15 |
| Cc1ccc(C(CNCC2CC2)N2CCOCC2)s1 (stereo unspecified) | -13.7 |
| CCc1ocnc1C(=O)N1CCC(n2cc(-c3ccsc3)nn2)CC1 | 1.47 |
| O=S(=O)(Cc1ccccc1Cl)NC(CO)c1ccco1 (stereo unspecified) | -6.86 |
| CCn1c(-c2ccccc2)nn(CC(=O)NCCc2ccc(C)s2)c1=O | 7.69 |
| CCC1=N[C@@]2(CC[C@@H]3CN(C(=O)NCC(C)C)C[C@@H]32)C(=O)N1CCOC | 10.3 |
